The record followed here is ChEMBL document CHEMBL3593208 (Bioorg Med Chem, 2015).

Experiment [1] can be described thus: Cytotoxicity against human NMC-797 cells assessed as cell viability after 48 hrs by luminescence assay. Format: functional, cell-based. The note with it: NMC-797, 48 h. A digest of the protocol: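 797 cells seeded at 2.0×10^4 cells/well in 384-well plates. Compound was pin-transferred in a dose-response series with 0.02% DMSO final and incubated 48 h. Viability was read as ATP-dependent luminescence. IC50 was estimated by logistic regression of replicate measurements against dose, with standard error of logIC50.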

In another experiment the target is T1, Histone deacetylase 8 (Homo sapiens, UniProt Q9BY41).
T1 sequence (Q9BY41 whole entry): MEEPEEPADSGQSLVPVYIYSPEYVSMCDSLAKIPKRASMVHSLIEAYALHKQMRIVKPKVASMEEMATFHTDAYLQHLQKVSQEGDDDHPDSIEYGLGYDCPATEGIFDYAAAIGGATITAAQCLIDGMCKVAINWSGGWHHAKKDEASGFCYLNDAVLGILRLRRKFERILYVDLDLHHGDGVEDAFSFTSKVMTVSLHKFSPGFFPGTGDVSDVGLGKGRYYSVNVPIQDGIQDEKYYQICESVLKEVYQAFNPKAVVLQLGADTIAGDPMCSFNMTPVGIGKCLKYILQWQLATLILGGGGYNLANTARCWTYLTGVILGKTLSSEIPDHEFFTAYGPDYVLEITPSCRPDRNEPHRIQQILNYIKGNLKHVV
Put plainly: Inhibition of recombinant full-length HDAC8 (unknown origin) using MAZ1600/MAZ1675 as substrate assessed as release of 7 amino-4-methylcoumarin measured every 5 mins by fluorescence assay. A digest of the protocol: (§1)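 AMC release after deacetylase plus trypsin action read every 5 min. First derivative in the linear range used. Replicates normalised to DMSO controls (<0.5%). IC50 by logistic regression, unconstrained max/min.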

Experiment [2] is described as follows: Cytotoxicity against human NMC-10326 cells assessed as cell viability after 48 hrs by luminescence assay. Format: functional, cell-based. A digest of the protocol:
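Cells seeded in 384-well plates at 2.0×10^4 cells/well; compound pin-transferred in a dose series, final DMSO 0.02%. After 48 h exposure, viability read as ATP-dependent luminescence (ATPLite). IC50 estimated from replicate measurements by logistic regression.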

A further experiment concerns the target Histone deacetylase 3 (Homo sapiens, UniProt O15379). Put plainly: Inhibition of recombinant full-length HDAC3 (unknown origin) using MAZ1600/MAZ1675 as substrate assessed as release of 7 amino-4-methylcoumarin measured every 5 mins by fluorescence assay.
The target of another experiment is Histone deacetylase 1 (Homo sapiens, UniProt Q13547). Put plainly: Inhibition of recombinant full-length HDAC1 (unknown origin) using MAZ1600/MAZ1675 as substrate assessed as release of 7 amino-4-methylcoumarin measured every 5 mins by fluorescence assay. A digest of the protocol:
as §1

In a further experiment the target is Histone deacetylase 2 (Homo sapiens, UniProt Q92769). Put plainly: Inhibition of recombinant full-length HDAC2 (unknown origin) using MAZ1600/MAZ1675 as substrate assessed as release of 7 amino-4-methylcoumarin measured every 5 mins by fluorescence assay. A digest of the protocol:
as §1

The target in experiment [3] is T2, Protein deacetylase HDAC6 (Homo sapiens, UniProt Q9UBN7).
T2 sequence (Q9UBN7 whole entry): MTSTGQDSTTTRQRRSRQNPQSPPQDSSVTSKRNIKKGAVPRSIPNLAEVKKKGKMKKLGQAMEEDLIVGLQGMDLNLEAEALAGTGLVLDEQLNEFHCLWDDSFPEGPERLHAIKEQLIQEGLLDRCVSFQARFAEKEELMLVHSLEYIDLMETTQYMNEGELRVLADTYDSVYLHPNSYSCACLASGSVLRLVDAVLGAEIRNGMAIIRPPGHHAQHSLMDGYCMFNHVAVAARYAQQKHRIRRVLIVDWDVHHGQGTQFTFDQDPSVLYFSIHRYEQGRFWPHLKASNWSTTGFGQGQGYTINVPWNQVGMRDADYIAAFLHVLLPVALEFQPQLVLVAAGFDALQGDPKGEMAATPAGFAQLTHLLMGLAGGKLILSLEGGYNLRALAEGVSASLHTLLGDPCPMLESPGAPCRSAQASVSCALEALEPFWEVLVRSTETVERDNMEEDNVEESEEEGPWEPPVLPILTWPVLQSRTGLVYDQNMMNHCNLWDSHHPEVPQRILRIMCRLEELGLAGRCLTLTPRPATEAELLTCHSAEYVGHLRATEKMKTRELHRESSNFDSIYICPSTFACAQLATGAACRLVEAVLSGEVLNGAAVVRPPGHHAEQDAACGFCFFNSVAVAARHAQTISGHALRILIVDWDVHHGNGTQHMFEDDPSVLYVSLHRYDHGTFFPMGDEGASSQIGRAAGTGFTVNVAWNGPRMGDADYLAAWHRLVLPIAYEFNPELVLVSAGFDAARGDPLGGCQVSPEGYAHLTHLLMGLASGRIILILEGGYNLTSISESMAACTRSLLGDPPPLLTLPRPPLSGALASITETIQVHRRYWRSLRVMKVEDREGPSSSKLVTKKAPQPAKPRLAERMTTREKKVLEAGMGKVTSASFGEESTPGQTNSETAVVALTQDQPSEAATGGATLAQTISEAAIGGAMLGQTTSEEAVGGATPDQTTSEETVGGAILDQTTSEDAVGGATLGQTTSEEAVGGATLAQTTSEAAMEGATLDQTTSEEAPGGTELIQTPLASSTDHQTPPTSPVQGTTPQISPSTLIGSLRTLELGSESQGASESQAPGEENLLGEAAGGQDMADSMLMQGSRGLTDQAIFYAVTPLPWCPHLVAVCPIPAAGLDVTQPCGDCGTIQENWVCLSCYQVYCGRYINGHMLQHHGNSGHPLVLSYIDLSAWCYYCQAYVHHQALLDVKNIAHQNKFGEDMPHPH
Put plainly: Inhibition of recombinant full-length HDAC6 (unknown origin) using MAZ1600/MAZ1675 as substrate assessed as release of 7 amino-4-methylcoumarin measured every 5 mins by fluorescence assay. The method in brief:
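AMC release after deacetylase/trypsin action read every 5 min. Linear-range first derivative normalised to DMSO controls (<0.5%). IC50 by unconstrained logistic regression.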

Sequence of Histone deacetylase 3 (O15379 whole entry): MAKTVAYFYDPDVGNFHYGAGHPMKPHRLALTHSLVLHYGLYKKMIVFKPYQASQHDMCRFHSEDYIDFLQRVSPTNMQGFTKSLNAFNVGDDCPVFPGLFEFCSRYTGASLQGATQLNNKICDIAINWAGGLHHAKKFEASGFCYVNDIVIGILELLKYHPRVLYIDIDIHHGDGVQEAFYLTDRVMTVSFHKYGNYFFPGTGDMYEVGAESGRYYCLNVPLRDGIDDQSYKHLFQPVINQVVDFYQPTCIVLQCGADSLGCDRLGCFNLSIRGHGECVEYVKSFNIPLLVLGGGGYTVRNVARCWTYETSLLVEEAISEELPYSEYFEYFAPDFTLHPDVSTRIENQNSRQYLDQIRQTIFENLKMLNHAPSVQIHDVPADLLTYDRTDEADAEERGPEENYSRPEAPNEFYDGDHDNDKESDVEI
Sequence of Histone deacetylase 2 (Q92769 whole entry): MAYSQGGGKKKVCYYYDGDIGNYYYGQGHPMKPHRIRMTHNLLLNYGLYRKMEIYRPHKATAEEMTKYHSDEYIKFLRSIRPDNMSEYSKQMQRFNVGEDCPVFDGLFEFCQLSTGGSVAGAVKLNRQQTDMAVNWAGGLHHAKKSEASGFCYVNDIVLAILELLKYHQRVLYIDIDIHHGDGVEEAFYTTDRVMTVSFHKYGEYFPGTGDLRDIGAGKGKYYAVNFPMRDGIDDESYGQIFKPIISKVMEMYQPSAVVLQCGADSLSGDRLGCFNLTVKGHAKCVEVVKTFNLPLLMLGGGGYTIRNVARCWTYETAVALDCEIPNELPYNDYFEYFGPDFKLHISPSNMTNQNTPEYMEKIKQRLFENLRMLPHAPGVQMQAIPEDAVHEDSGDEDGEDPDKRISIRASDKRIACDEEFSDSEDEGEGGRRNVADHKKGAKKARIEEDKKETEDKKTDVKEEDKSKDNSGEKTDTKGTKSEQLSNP
Sequence of Histone deacetylase 1 (Q13547 whole entry): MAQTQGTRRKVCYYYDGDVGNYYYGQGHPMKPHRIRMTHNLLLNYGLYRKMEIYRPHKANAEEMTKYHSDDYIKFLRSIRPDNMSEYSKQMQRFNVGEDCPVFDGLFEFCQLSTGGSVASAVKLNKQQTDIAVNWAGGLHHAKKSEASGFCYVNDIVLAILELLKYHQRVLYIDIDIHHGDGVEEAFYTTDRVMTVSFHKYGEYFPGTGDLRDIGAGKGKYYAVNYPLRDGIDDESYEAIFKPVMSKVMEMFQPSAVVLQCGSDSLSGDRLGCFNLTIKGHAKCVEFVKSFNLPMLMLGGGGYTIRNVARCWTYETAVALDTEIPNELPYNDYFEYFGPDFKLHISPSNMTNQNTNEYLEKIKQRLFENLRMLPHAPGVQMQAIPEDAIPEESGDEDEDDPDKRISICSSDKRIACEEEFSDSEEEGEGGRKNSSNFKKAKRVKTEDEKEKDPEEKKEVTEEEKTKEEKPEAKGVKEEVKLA

Turning to `CC(C)[C@@H]1NC(=O)[C@]2(C)CSC(=N2)c2csc(n2)CNC(=O)C[C@@H](/C=C/CCS)NC1=O`, the IC50 in experiment [1] (read-out: IC50) was 1740 nM; in experiment [1] (read-out: pIC50 (converted)), 1730 nM; on Histone deacetylase 8, 255 nM; in experiment [2] (read-out: IC50) it was 11900 nM; in experiment [2] (read-out: pIC50 (converted)) it was 11900 nM.
As to `CCCCCCCC(=O)SCC/C=C/[C@@H]1CC(=O)NCc2cccc(n2)C2=N[C@@](C)(CS2)C(=O)N[C@@H](C(C)C)C(=O)O1`, the values for the IC50 on Histone deacetylase 3, on Histone deacetylase 1 and on Histone deacetylase 2 were 332 nM, 204 nM and 350 nM, respectively.
In the case of `CC(C)[C@@H]1NC(=O)[C@]2(C)CSC(=N2)c2cccc(n2)CNC(=O)C[C@@H](/C=C/CCS)OC1=O`, the IC50 was 220 nM in experiment [1] (read-out: IC50); 222 nM in experiment [1] (read-out: pIC50 (converted)); 3.07 nM on Histone deacetylase 3; 48.5 nM in experiment [3]; 341 nM at Histone deacetylase 8; 290 nM in experiment [2] (read-out: IC50). The IC50 in experiment [2] (read-out: pIC50 (converted)) was 298 nM.
`CCCCCCCC(=O)SCC/C=C/[C@@H]1CC(=O)NCc2cc(ccn2)C2=N[C@@](C)(CS2)C(=O)N[C@@H](C(C)C)C(=O)O1`: the IC50 on Histone deacetylase 3 stood at 320 nM; at Histone deacetylase 1 it was 340 nM; at Histone deacetylase 2 it was 655 nM.
Regarding `CC(C)[C@@H]1NC(=O)[C@]2(C)CSC(=N2)c2ccnc(c2)CNC(=O)C[C@@H](/C=C/CCS)OC1=O`, the IC50 was 90 nM in experiment [1] (read-out: IC50); 93.1 nM in experiment [1] (read-out: pIC50 (converted)); 2.31 nM on Histone deacetylase 3; 35.2 nM in experiment [3]; 102 nM on Histone deacetylase 8; 2.2 nM on Histone deacetylase 1. Besides, the IC50 was 120 nM in experiment [2] (read-out: IC50), 122 nM in experiment [2] (read-out: pIC50 (converted)) and 4.42 nM on Histone deacetylase 2.
As for `CCCCCCCC(=O)SCC/C=C/[C@@H]1CC(=O)NCc2cccc(n2)C2=N[C@@](C)(CS2)C(=O)N[C@@H](C(C)C)C(=O)N1`, the IC50 at Histone deacetylase 3 came out at 332 nM; on Histone deacetylase 1 it was 340 nM; at Histone deacetylase 2, 472 nM.
For `CC(C)[C@@H]1NC(=O)[C@]2(C)CSC(=N2)c2cccc(n2)CNC(=O)C[C@@H](/C=C/CCS)NC1=O`, the results for the IC50 on Histone deacetylase 3, on Histone deacetylase 1 and on Histone deacetylase 2 were 42.5 nM, 42 nM and 69.8 nM, respectively.
Turning to `CCCCCCCC(=O)SCC/C=C/[C@@H]1CC(=O)NCc2cc(ccn2)C2=N[C@@](C)(CS2)C(=O)N[C@@H](C(C)C)C(=O)N1`, the IC50 stood at 846 nM on Histone deacetylase 3, 817 nM on Histone deacetylase 1 and 1240 nM on Histone deacetylase 2.
In the case of `CC(C)[C@@H]1NC(=O)[C@]2(C)CSC(=N2)c2ccnc(c2)CNC(=O)C[C@@H](/C=C/CCS)NC1=O`, the IC50 at Histone deacetylase 3 was found to be 14.6 nM; in experiment [3], 2850 nM; on Histone deacetylase 8 it was 1490 nM; on Histone deacetylase 1, 13.2 nM; at Histone deacetylase 2 it was 20.8 nM.
